Experimental data as given in PMC9435035 (ACS Omega, 2022).

Tests used:
[1] = system: Balb/C mice; test: acute toxicity study in mice; type: in vivo
In short: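 Two-phase modified Lorke protocol in Balb/C mice (20–25 g), four per group. Phase 1: control given Tween-80 (2%); other groups received oral test compound at 100, 500 or 1000 mg/kg. Phase 2: oral doses of 1250, 1500 and 2000 mg/kg. Animals observed for the first 24 h, then daily for 2 weeks for diarrhea, convulsions, lethargy, sleeping, salivation and tremors, with mortality monitored.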

[2] = system: streptozotocin-induced diabetic Wistar rats; test: serum profile; type: in vivo, Wistar albino rats; settings: STZ-diabetic rats; for (ALP) IU / (SGOT) IU / (SGPT) IU: serum
In short: (§1)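 STZ-diabetic Wistar rats (n = 8 per group) received test compound at 10 or 20 mg/kg p.o., or glibenclamide 500 μg/kg p.o., once daily for 28 days; controls received vehicle. On day 28, rats were anesthetised with pentobarbital sodium (35 mg/kg) and blood was drawn by cardiac puncture. Serum ALP, SGPT, SGOT, LDL, HDL, TG, total cholesterol, creatinine and insulin were measured. Means ± SEM, one-way ANOVA with Dunnett's test.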

[3] = system: streptozotocin-induced diabetic Wistar rats; test: antidiabetic activity: blood glucose in STZ-induced diabetes; type: in vivo, Wistar albino rats
In short: (§2)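 Male Wistar albino rats (170–200 g, 8–10 weeks), fasted overnight, given STZ 50 mg/kg i.p. in 0.1 M citrate buffer, then 10% glucose for 3 days. Tail-vein glucose by glucometer at 72 h; >250 mg/dL counted as diabetic. Body weight and blood glucose on days 1, 7, 14, 21 and 28. Means ± SEM, one-way ANOVA with Dunnett's test.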

[4] = body weight of STZ-induced diabetic rats; type: in vivo, Wistar albino rats; settings: for body weight, day 1: day 1, in g (unit assumed); for body weight, day 7: day 7, in g (unit assumed); for body weight, day 14: day 14, in g (unit assumed); for body weight, day 21: day 21, in g (unit assumed); for body weight, day 28: day 28, in g (unit assumed)
In short: as §2

[5] = system: overnight fasted normal rats; test: oral glucose tolerance test; type: in vivo, Wistar albino rats; settings: OGTT, glucose 3 g/kg oral
[6] = system: streptozotocin-induced diabetic Wistar rats; test: lipid profile in streptozotocin-induced diabetes; type: in vivo, Wistar albino rats; settings: STZ-diabetic rats
In short: as §1

[7] = biological target: α-glucosidase (Saccharomyces cerevisiae, UniProt P53341); test: α-glucosidase inhibitory activity; type: biochemical; settings: read-out: glucosidase inhibition IC50 ± SEM; mean ± SEM
α-glucosidase, sequence (P53341 whole entry): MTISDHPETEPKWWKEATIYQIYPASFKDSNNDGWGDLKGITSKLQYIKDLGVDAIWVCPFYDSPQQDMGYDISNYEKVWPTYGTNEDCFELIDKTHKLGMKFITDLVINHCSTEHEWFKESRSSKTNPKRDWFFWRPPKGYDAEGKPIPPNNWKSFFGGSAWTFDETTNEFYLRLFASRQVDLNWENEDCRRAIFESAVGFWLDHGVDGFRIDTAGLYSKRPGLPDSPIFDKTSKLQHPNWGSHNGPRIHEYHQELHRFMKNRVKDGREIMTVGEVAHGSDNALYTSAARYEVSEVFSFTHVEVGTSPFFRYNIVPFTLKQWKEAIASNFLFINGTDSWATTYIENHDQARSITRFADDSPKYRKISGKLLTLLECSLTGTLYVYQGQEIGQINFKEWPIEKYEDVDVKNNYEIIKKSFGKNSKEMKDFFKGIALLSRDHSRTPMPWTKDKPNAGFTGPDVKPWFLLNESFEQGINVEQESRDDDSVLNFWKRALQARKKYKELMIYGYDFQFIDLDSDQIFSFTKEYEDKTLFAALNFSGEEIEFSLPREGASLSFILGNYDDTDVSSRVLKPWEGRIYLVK

## 2-(4-(Benzyloxy)-3-methoxyphenyl)-4-(p-tolyl)-2,3-dihydrobenzo[b][1,5]thiazepine [12B]
[1]; maximum oral dose of 2000 mg/kg (b.w.)
  mortality: no mortality
[1]; oral up to 2000 mg/kg, observed daily for 2 weeks
  toxic effects (diarrhea, convulsions, lethargy, sleeping, salivation, tremor): no toxic effects
[2]; 10 mg/kg for 28 days
  insulin level: 0.651 ± 0.34 ng/mL
  serum creatinine: 0.90 ± 0.30 mg/dL
  (ALP) IU: 215.19 ± 4.10 IU
  (SGOT) IU: 26.01 ± 2.01 IU
  (SGPT) IU: 26.53 ± 2.38 IU
[2]; 20 mg/kg for 28 days
  insulin level: 0.660 ± 0.30 ng/mL
  serum creatinine: 0.80 ± 0.38 mg/dL
  (ALP) IU: 205.93 ± 4.67 IU
  (SGOT) IU: 22.91 ± 2.87 IU
  (SGPT) IU: 23.35 ± 2.54 IU
[3]; 10 mg/kg p.o. once daily
  blood glucose level, day 1: 371.67 ± 4.66 mg/dL
  blood glucose level, day 7: 301.41 ± 4.56 mg/dL
  blood glucose level, day 14: 209.60 ± 4.22 mg/dL
  blood glucose level, day 21: 152.56 ± 4.71 mg/dL
[3]; 10 mg/kg p.o. once daily, day 28, 10 mg/kg
  blood glucose level, day 28: 138.92 ± 4.67 mg/dL
[3]; 20 mg/kg p.o. once daily
  blood glucose level, day 1: 369.56 ± 4.56 mg/dL
  blood glucose level, day 7: 237.11 ± 4.39 mg/dL
  blood glucose level, day 14: 167.49 ± 5.02 mg/dL
  blood glucose level, day 21: 131.69 ± 4.77 mg/dL
[3]; 20 mg/kg p.o. once daily, day 28, 20 mg/kg
  blood glucose level, day 28: 114.74 ± 5.09 mg/dL
[4]; 10 mg/kg
  body weight, day 1: 187.5 ± 4.39
  body weight, day 7: 185.1 ± 4.71
  body weight, day 14: 184.5 ± 4.06
  body weight, day 21: 187.0 ± 4.39
  body weight, day 28: 173.9 ± 4.28
[4]; 20 mg/kg
  body weight, day 1: 189.7 ± 4.08
  body weight, day 7: 184.7 ± 4.66
  body weight, day 14: 187.1 ± 4.11
  body weight, day 21: 189.3 ± 4.60
  body weight, day 28: 175.3 ± 5.01
[5]; dose 10 mg/kg
  blood glucose level, 0 min: 101.67 ± 4.55 mg/dL
  blood glucose level, 30 min: 121.63 ± 4.56 mg/dL
  blood glucose level, 60 min: 122.02 ± 4.66 mg/dL
  blood glucose level, 90 min: 115.31 ± 4.61 mg/dL
  blood glucose level, 120 min: 114.19 ± 4.61 mg/dL
[5]; dose 20 mg/kg
  blood glucose level, 0 min: 105.59 ± 4.61 mg/dL
  blood glucose level, 30 min: 117.38 ± 4.01 mg/dL
  blood glucose level, 60 min: 117.61 ± 4.60 mg/dL
  blood glucose level, 90 min: 110.71 ± 4.91 mg/dL
  blood glucose level, 120 min: 111.21 ± 4.31 mg/dL
[6]; 10 mg/kg for 28 days
  HDL: 45.91 ± 2.70 mg/dL
  TG: 149.81 ± 4.60 mg/dL
[6]; 10 mg/kg for 28 days, 10 mg/kg
  LDL: 134.89 ± 4.33 mg/dL
  total CH: 152.11 ± 4.11 mg/dL
[6]; 20 mg/kg for 28 days
  HDL: 53.24 ± 2.08 mg/dL
  TG: 117.97 ± 4.01 mg/dL
[6]; 20 mg/kg for 28 days, 20 mg/kg
  LDL: 113.71 ± 4.16 mg/dL
  total CH: 136.03 ± 4.39 mg/dL
[7]
  IC50: 3.79 ± 0.22 µM
